Source: ChEMBL document CHEMBL5653631, “A Potent and Selective ULK1 Inhibitor Suppresses Autophagy and Sensitizes Cancer Cells to Nutrient Stress” (iScience, 2018)
Blank lines part the entries; values can stand above or below the compound they belong to.

Columns and labels:
[1] = molecular target: Tyrosine-protein kinase Fer (Homo sapiens) (UniProt P16591); experiment: Inhibition of human recombinant FER at 500 nM in presence of ATP by radiometric assay relative to control
[2] = molecular target: Leukocyte tyrosine kinase receptor (Homo sapiens) (UniProt P29376); experiment: Inhibition of human recombinant LTK at 500 nM in presence of ATP by radiometric assay relative to control
Chain of Leukocyte tyrosine kinase receptor (Homo sapiens) (P29376 whole entry): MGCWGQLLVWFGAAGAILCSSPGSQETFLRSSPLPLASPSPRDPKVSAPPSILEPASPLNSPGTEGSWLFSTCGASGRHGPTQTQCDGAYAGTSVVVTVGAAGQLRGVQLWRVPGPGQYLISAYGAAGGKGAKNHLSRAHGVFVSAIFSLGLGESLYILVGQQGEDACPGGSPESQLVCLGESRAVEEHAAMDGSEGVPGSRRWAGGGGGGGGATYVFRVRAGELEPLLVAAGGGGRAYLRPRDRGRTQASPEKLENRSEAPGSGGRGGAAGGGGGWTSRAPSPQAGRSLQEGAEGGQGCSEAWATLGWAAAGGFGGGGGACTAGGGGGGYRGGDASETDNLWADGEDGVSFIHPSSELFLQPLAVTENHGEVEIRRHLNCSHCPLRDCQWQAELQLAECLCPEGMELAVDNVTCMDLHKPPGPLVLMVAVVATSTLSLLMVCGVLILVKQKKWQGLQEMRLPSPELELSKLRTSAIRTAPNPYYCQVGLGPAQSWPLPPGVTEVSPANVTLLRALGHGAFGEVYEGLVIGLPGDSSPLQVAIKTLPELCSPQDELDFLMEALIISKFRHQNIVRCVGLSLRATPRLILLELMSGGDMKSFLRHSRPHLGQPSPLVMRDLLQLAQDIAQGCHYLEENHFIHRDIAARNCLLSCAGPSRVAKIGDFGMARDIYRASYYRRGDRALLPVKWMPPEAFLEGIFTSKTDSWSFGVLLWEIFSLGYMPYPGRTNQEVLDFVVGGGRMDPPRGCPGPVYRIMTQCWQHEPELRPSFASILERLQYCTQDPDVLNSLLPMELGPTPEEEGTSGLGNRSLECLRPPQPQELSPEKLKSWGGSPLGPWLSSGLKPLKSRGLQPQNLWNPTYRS

[3] = molecular target: Tyrosine-protein kinase ABL2 (Homo sapiens) (UniProt P42684); experiment: Inhibition of human recombinant ABL2 at 40 nM related to control ULK1
How it was run: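 Radiometric activity assays in a panel of 327 human recombinant kinases, each run in duplicate at one inhibitor concentration. Activity remaining is expressed as percent of vehicle control, and percent inhibition is calculated as 100% minus percent activity remaining.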

[4] = molecular target: Transcription initiation factor TFIID subunit 1-like (Homo sapiens) (UniProt Q8IZX4); experiment: Inhibition of human recombinant TAF1L at 40 nM related to control ULK1
Chain of Transcription initiation factor TFIID subunit 1-like (Homo sapiens) (Q8IZX4 whole entry): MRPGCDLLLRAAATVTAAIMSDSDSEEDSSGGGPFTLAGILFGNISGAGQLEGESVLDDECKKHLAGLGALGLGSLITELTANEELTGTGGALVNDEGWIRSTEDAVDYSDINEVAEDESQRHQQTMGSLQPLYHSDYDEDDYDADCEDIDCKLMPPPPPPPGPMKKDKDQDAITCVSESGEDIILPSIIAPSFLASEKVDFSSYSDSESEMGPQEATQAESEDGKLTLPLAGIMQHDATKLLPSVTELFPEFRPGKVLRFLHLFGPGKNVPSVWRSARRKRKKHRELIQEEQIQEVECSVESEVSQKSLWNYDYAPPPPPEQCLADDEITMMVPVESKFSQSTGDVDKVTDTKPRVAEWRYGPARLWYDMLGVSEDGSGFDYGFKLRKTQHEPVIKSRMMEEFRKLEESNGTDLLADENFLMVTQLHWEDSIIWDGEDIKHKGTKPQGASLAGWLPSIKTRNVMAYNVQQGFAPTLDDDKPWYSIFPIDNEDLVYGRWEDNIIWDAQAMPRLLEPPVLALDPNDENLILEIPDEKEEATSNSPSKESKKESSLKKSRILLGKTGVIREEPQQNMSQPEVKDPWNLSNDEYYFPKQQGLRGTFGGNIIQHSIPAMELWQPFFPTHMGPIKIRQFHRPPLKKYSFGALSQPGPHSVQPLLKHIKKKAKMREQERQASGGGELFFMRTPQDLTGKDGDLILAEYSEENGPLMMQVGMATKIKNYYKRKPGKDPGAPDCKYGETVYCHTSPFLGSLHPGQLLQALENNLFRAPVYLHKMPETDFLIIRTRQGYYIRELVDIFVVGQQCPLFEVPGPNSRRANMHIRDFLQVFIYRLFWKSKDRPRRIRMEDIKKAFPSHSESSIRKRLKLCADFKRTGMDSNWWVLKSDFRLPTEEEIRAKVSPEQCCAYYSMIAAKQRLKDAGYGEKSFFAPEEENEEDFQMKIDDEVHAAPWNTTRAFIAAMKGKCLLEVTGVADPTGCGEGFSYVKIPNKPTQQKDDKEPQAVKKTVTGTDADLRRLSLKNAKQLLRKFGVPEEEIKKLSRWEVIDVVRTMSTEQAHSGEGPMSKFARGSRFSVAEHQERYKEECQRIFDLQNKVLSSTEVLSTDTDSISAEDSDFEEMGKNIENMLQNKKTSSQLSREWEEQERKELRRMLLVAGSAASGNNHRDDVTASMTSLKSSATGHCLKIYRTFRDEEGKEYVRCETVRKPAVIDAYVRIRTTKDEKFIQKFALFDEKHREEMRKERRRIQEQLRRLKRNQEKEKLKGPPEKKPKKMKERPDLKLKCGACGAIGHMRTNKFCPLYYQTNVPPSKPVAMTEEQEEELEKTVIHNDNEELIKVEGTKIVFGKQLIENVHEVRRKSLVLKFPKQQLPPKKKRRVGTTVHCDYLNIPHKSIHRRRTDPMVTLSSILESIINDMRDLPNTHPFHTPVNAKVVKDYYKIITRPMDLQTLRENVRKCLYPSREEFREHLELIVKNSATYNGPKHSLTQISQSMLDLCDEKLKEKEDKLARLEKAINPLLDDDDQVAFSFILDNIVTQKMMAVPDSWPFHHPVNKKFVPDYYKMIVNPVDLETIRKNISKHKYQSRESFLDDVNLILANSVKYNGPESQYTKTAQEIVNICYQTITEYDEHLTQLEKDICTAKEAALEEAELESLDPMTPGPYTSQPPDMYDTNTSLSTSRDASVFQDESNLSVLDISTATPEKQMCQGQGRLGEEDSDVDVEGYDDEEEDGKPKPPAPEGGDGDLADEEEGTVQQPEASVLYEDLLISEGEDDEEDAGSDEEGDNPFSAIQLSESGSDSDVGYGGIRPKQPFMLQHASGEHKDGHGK

[5] = molecular target: T1, Tribbles homolog 2 (Homo sapiens) (UniProt Q92519); experiment: Inhibition of human recombinant Trb2 at 40 nM related to control ULK1
T1 sequence (whole entry): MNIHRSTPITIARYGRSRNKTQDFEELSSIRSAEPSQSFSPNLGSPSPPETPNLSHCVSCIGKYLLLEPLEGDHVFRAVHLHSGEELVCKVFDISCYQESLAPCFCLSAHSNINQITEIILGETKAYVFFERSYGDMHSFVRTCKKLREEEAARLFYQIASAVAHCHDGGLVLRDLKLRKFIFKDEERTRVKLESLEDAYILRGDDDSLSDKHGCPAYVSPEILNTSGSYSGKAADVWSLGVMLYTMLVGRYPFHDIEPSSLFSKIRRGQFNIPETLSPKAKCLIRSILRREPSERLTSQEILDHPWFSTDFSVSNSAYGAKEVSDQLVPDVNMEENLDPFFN

[6] = molecular target: Serine/threonine-protein kinase NIM1 (Homo sapiens) (UniProt Q8IY84); experiment: Inhibition of human recombinant NIM1 at 40 nM in presence of ATP by radiometric assay relative to control
Chain of Serine/threonine-protein kinase NIM1 (Homo sapiens) (Q8IY84 whole entry): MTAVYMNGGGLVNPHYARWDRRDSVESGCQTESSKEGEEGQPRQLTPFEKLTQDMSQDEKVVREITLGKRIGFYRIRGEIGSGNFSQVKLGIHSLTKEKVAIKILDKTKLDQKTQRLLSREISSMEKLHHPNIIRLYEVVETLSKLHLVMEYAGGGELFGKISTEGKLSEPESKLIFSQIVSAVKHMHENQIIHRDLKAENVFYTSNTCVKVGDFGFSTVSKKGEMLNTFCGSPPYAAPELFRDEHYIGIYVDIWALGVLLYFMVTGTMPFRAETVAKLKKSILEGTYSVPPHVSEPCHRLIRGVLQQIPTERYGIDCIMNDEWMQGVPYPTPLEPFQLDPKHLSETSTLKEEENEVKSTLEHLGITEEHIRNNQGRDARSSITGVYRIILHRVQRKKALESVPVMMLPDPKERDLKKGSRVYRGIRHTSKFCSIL

[7] = molecular target: T2, NUAK family SNF1-like kinase 1 (Homo sapiens) (UniProt O60285); experiment: Inhibition of human recombinant NuaK1 at 15 nM related to control ULK1
T2 sequence (whole entry): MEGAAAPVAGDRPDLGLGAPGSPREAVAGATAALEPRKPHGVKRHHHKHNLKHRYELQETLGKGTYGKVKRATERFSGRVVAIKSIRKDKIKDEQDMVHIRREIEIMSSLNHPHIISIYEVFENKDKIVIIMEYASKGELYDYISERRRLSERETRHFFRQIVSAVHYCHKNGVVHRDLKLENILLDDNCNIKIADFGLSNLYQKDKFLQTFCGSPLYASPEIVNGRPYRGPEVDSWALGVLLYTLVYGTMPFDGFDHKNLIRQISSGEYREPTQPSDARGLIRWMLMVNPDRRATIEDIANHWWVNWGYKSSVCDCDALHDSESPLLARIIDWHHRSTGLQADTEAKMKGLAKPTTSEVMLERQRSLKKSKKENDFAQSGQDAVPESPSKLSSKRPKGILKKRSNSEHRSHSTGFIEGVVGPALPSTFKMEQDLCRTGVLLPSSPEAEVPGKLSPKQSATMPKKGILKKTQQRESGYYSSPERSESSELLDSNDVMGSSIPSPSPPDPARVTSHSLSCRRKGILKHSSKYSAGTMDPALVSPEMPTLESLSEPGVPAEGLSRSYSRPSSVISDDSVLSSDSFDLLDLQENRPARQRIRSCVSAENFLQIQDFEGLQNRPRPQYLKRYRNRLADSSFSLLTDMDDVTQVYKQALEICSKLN

[8] = molecular target: Platelet-derived growth factor receptor beta (Homo sapiens) (UniProt P09619); experiment: Inhibition of human recombinant PDGFRb at 15 nM related to control ULK1
Chain of Platelet-derived growth factor receptor beta (Homo sapiens) (P09619 whole entry): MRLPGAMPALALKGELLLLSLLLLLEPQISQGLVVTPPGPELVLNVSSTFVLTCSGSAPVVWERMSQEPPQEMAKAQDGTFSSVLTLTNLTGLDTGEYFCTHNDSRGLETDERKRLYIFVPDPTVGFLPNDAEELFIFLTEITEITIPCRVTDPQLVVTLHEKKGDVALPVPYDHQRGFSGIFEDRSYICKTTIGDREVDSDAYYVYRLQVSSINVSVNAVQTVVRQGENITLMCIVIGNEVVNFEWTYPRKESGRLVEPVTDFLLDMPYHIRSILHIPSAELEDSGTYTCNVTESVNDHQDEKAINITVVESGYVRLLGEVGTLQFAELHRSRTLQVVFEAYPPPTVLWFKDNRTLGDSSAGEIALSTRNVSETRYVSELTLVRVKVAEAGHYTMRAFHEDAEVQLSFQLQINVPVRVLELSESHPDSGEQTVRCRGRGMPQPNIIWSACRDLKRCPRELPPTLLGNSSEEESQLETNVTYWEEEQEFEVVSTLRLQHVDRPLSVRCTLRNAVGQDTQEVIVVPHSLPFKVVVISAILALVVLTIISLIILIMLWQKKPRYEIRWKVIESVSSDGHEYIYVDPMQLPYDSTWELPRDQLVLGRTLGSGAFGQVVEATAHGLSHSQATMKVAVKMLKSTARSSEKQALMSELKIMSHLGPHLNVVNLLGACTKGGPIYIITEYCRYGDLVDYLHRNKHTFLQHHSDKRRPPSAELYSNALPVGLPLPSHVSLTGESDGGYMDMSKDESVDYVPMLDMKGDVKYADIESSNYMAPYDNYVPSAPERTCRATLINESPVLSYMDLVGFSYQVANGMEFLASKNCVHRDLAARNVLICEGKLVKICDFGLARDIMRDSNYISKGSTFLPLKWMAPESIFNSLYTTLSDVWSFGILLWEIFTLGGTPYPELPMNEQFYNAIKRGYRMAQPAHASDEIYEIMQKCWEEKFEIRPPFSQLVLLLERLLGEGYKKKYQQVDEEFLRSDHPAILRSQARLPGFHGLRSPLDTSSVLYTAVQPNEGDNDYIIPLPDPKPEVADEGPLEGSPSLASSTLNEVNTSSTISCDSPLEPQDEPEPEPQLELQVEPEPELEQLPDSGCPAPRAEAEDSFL

[9] = molecular target: T3, Tyrosine-protein kinase TXK (Homo sapiens) (UniProt P42681); experiment: Inhibition of human recombinant TXK at 15 nM in presence of ATP by radiometric assay relative to control
T3 sequence (whole entry): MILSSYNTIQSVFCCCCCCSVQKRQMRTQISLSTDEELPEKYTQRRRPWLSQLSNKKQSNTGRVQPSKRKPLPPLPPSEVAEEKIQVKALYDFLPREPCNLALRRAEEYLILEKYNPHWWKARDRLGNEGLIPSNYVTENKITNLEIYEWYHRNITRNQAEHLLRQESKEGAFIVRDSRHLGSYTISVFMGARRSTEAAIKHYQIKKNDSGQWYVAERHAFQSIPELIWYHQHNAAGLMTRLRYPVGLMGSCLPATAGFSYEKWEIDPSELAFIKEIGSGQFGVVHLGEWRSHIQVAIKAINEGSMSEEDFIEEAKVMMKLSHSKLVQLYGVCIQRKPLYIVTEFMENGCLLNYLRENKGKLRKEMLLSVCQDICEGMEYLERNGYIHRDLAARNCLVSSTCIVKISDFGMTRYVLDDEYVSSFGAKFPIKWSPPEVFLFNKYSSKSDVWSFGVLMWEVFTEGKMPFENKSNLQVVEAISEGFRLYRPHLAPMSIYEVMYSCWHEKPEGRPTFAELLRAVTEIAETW

Chain of Tyrosine-protein kinase Fer (Homo sapiens) (P16591 whole entry, looked up): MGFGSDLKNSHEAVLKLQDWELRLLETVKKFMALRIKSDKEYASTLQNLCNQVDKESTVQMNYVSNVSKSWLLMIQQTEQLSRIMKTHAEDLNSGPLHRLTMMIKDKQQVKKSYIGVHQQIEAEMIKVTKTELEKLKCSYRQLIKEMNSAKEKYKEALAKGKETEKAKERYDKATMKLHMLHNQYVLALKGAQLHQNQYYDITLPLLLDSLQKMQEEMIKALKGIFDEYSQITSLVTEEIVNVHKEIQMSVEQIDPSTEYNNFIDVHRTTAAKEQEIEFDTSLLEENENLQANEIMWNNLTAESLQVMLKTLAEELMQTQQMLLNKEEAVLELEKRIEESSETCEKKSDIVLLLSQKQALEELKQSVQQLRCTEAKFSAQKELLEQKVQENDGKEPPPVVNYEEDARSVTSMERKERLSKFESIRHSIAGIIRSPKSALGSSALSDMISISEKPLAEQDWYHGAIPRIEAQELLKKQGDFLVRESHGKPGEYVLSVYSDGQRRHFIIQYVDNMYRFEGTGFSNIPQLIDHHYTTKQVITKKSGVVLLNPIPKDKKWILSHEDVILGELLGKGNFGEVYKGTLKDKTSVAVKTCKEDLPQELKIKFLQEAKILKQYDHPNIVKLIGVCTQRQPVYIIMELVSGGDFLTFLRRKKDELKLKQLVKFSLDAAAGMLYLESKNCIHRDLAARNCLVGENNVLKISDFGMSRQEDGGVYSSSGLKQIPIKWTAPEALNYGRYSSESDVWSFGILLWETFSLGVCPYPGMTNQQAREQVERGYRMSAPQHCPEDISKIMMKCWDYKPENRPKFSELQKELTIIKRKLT

inhibition [1]: 0%
inhibition [2]: 3%
Structure (SMILES): CNC(=O)c1ccccc1Oc1nc(Nc2cc(OC)c(OC)c(OC)c2)ncc1Br

fold change (FC) [3]: 0.1
fold change (FC) [4]: 0.64
fold change (FC) [5]: 0.47
inhibition [6]: 0%
Structure (SMILES): O=C(N[C@@H](C1CC1)C(F)(F)F)c1cc(-c2cnn3cc(-c4ccc(F)cc4)cnc23)cs1

fold change (FC) [7]: 0.31
fold change (FC) [8]: 0
inhibition [9]: 59%
Structure (SMILES): CC(C)[C@H](NC(=O)c1cc(-c2cnn3cc(-c4ccc(OCCN5CCCCC5)cc4)cnc23)cs1)C(F)(F)F
